The target of experiment [1] is T1, Melanocortin receptor 4 (Homo sapiens, UniProt P32245). Nature of the experiment: Inhibitory concentration to displace [125I]NDP-alpha-MSH from human melanocortin 4 receptor expressed in CHO cells; Control 19 nM. It is filed as cell-based.
Experiment [2] concerns the target T1, Melanocortin receptor 4. The experiment can be described thus: Concentration of compound at 50% maximum cAMP accumulation mediated by human melanocortin 4 receptor. It is filed as functional.
The target in experiment [3] is T2, Melanocortin receptor 3 (Homo sapiens, UniProt P41968). The conditions noted are these: at 10 µM.
T2 sequence (P41968 whole entry): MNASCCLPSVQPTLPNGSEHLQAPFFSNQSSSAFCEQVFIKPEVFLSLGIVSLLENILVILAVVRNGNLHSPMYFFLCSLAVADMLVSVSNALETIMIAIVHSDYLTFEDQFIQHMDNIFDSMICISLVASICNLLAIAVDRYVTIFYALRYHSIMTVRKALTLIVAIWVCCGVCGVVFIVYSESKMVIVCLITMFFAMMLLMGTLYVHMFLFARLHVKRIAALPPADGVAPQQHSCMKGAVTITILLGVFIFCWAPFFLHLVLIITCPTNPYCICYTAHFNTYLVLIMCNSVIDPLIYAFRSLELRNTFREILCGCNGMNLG
The target in experiment [4] is T3, Melanocortin receptor 5 (Homo sapiens, UniProt P33032). Nature of the experiment: Concentration of compound at 50% maximum cAMP accumulation mediated by human melanocortin 5 receptor. It is filed as functional.
T3 sequence (P33032 whole entry): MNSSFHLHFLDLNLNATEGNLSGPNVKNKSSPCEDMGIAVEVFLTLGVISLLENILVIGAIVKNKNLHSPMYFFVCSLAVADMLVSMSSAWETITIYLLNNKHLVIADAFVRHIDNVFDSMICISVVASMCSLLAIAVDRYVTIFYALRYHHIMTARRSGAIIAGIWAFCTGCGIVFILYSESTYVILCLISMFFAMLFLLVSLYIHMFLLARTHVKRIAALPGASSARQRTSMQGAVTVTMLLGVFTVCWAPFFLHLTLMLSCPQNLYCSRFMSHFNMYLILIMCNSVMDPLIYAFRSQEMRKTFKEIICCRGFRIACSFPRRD
In experiment [5] the target is T1, Melanocortin receptor 4. To be noted: at 10 µM.
Experiment [6] addresses T3, Melanocortin receptor 5. To be noted: at 10 µM.
Experiment [7] has as its target Melanocortin receptor (M3 and M4) (Homo sapiens) (UniProt P32245+P41968). The experiment can be described thus: Selectivity for human melanocortin 3 receptor over melanocortin 4 receptor expressed in CHO cells; control 1 nM. It is filed as cell-based.
Experiment [8] is described as follows: Selectivity for human melanocortin 3 receptor over melanocortin 5 receptor expressed in CHO cells; control 6 nM. In kind it is cell-based.
Experiment [9] is filed under the species Rattus norvegicus. Nature of the experiment: Covalent binding to rat microsomal proteins after 30 min of incubation with [3H]-compound in the presence of NADPH (n=3). In kind it is functional. The method, boiled down: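 Tritium-labelled compound was incubated for 30 min with rat liver microsomes plus NADPH. Radioactivity bound covalently to microsomal protein was expressed as pmol equivalents per mg protein. Values are mean ± standard deviation of n = 3.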

Experiment [10] has as its target T2, Melanocortin receptor 3. The experiment can be described thus: Concentration of compound at 50% maximum cAMP accumulation mediated by human melanocortin 3 receptor. In kind it is functional.

T1 sequence (P32245 whole entry): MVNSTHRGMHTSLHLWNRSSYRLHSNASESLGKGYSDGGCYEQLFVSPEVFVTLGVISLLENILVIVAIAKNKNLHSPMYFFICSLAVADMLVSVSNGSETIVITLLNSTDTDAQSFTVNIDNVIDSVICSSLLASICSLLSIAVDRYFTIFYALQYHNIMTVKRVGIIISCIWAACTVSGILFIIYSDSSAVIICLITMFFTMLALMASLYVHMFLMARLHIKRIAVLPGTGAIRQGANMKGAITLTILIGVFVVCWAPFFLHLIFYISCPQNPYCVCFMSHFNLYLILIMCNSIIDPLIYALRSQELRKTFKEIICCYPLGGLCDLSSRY

For `CC[C@H]1CN[C@H](C(=O)N[C@H](Cc2ccc(F)cc2)C(=O)N2CCC(C(=O)NC(C)(C)C)(C3CCCCC3)CC2)CN1`, the concentration for half-maximal inhibition (IC50) in experiment [1] came to 3 nM. For the same molecule, the EC50 was determined as 5 nM in [2] and 710 nM in experiment [4]. Besides, the Accumulation in [3] was 9%; in experiment [5] it was 89%; in experiment [6] it was 43%. The Selectivity in [7] is 152; in experiment [8], 126.

In experiment [1], `CC(C)(C)NC(=O)C1(C2CCCCC2)CCN(C(=O)[C@@H](Cc2ccc(F)cc2)NC(=O)[C@@H]2CN[C@@H](C3(C)CC3)CN2)CC1` displayed an IC50 of 5 nM. The values for the 50% effective concentration (EC50) in experiment [2] and in [4] were 7 nM and 300 nM, respectively. Moreover, the Accumulation in experiment [3] is 10%; in experiment [5], 95%; in experiment [6] it was 62%. Moreover, the Selectivity in [7] is 99; in experiment [8], 40.

As for `CC(C)[C@H]1CN[C@H](C(=O)N[C@H](Cc2ccc(F)cc2)C(=O)N2CCC(C(=O)NC(C)(C)C)(C3CCCCC3)CC2)CN1`, in experiment [1], the 50% inhibitory concentration (IC50) stood at 4 nM. In addition, the EC50 in [2] is 3 nM; in experiment [4] it was 340 nM. In addition, the Accumulation was determined as 8% in experiment [3], 82% in experiment [5] and 49% in experiment [6]. Also, the Selectivity came to 140 in experiment [7] and 116 in experiment [8]. In addition, the Activity in [9] stood at 107.

`C[C@H]1CN[C@H](C(=O)N[C@H](Cc2ccc(F)cc2)C(=O)N2CCC(C(=O)NC(C)(C)C)(C3CCCCC3)CC2)CN1` showed an IC50 in experiment [1] of 6 nM. The EC50 in experiment [2] stood at 8 nM; in experiment [4], 880 nM. Further, the results for the Accumulation in experiment [3], in experiment [5] and in [6] were 6%, 79% and 42%, respectively. The Selectivity in [7] worked out at 86; in experiment [8] it was 87. For the same molecule, the Activity in experiment [9] turned out to be 50.

Turning to `CC(C)(C)NC(=O)C1(C2CCCCC2)CCN(C(=O)[C@@H](Cc2ccc(F)cc2)NC(=O)[C@@H]2CN[C@H](C(C)(C)C)CN2)CC1`, the IC50 in experiment [1] amounted to 29 nM. Moreover, the EC50 in experiment [2] came to 91 nM; in experiment [4], 1000 nM. Moreover, the Accumulation turned out to be 5% in [3], 77% in experiment [5] and 54% in experiment [6]. The Selectivity amounted to 48 in [7] and 26 in [8].

For `CC[C@@H]1CN[C@H](C(=O)N[C@H](Cc2ccc(F)cc2)C(=O)N2CCC(C(=O)NC(C)(C)C)(C3CCCCC3)CC2)CN1`, the concentration for half-maximal inhibition (IC50) in experiment [1] was determined as 40 nM. The same molecule gave a concentration for a half-maximal effect (EC50) in experiment [2] of 150 nM. The Accumulation was 6% in [3], 69% in experiment [5] and 45% in experiment [6]. Besides, the Selectivity in experiment [7] was 59; in experiment [8], 75.

The molecule `CC[C@@H]1CN[C@H](C(=O)N[C@H](Cc2ccc(F)cc2)C(=O)N2CCC(C(=O)NC(C)(C)C)(C3CCCCC3)CC2)CN1C` came in with an IC50 in experiment [1] of 46 nM. The EC50 was determined as 330 nM in [2] and 2400 nM in experiment [4]. The Accumulation in [3] came to 8%; in experiment [5], 58%; in experiment [6] it was 36%. For the same molecule, the figures for the Selectivity in [7] and in experiment [8] were 36 and 49, respectively.

Turning to `CC(C)[C@@H]1CN[C@H](C(=O)N[C@H](Cc2ccc(F)cc2)C(=O)N2CCC(C(=O)NC(C)(C)C)(C3CCCCC3)CC2)CN1`, the IC50 in [1] came to 20 nM. The concentration giving a half-maximal response (EC50) in [2] worked out at 42 nM; in experiment [4], 1400 nM. In addition, the Accumulation in experiment [3] stood at 6%; in experiment [5], 77%; in [6], 41%. Moreover, the Selectivity in experiment [7] was determined as 61; in experiment [8], 49.

Take `CC(C)(C)NC(=O)C1(C2CCCCC2)CCN(C(=O)[C@@H](Cc2ccc(F)cc2)NC(=O)[C@@H]2CN[C@@H](C(C)(C)C)CN2)CC1`: the half-inhibitory concentration (IC50) in [1] amounted to 5 nM. The values for the EC50 in experiment [2] and in [4] were 7 nM and 360 nM, respectively. Also, the Accumulation came to 11% in experiment [3], 99% in [5] and 46% in [6]. Besides, the Selectivity in [7] was 116; in [8], 39.

As for `CC(C)(C)NC(=O)C1(C2CCCCC2)CCN(C(=O)[C@@H](Cc2ccc(F)cc2)NC(=O)[C@@H]2CN[C@@H](C3CC3)CN2)CC1`, the IC50 in experiment [1] is 8 nM. Further, the concentration for a half-maximal effect (EC50) in experiment [2] came out at 5 nM; in experiment [4], 760 nM. Moreover, the Accumulation in [3] was found to be 9%; in experiment [5], 102%; in [6], 44%. In addition, the Selectivity in [7] is 119; in [8] it was 59. In experiment [9], the Activity was determined as 103.

The molecule `CC(C)C1CNC[C@@H](C(=O)N[C@H](Cc2ccc(F)cc2)C(=O)N2CCC(C(=O)NC(C)(C)C)(C3CCCCC3)CC2)N1` (some centres undefined) returned a half-inhibitory concentration (IC50) in experiment [1] of 11 nM. In [2], this molecule came in with a concentration giving a half-maximal response (EC50) of 18 nM. Besides, the figures for the Accumulation in experiment [3], in [5] and in experiment [6] were 4%, 92% and 10%, respectively. In addition, the Selectivity in experiment [7] is 81; in [8] it was 105. Moreover, the Activity in experiment [9] was determined as 216.

Turning to `CC[C@H]1CN[C@H](C(=O)N[C@H](Cc2ccc(F)cc2)C(=O)N2CCC(C(=O)NC(C)(C)C)(C3CCCCC3)CC2)CN1C`, the EC50 in [10] turned out to be 150 nM; in [2], 2 nM; in [4], 450 nM. Further, the 50% inhibitory concentration (IC50) in experiment [1] worked out at 3 nM. Besides, the results for the Accumulation in experiment [3], in experiment [5] and in [6] were 29%, 85% and 56%, respectively. Moreover, the figures for the Selectivity in [7] and in [8] were 116 and 192, respectively.

`CC(C)(C)NC(=O)C1(C2CCCCC2)CCN(C(=O)[C@@H](Cc2ccc(F)cc2)NC(=O)[C@@H]2CN[C@H](C3CC3)CN2)CC1.CC(F)(F)C(=O)O` gave an IC50 in [1] of 25 nM. The EC50 in experiment [2] is 36 nM; in [4] it was 1400 nM. The figures for the Accumulation in experiment [3], in experiment [5] and in experiment [6] were 4%, 67% and 33%, respectively. Besides, the values for the Selectivity in experiment [7] and in experiment [8] were 42 and 65, respectively.

Consider `CC(C)N(C(=O)C1(C2CCCCC2)CCN(C(=O)[C@@H](Cc2ccc(F)cc2)NC(=O)[C@@H]2CN(C)CCN2)CC1)C(C)C`, for which the Activity in [9] came out at 2150.

Turning to `CC(C)(C)NC(=O)C1(C2CCCCC2)CCN(C(=O)[C@@H](Cc2ccc(F)cc2)NC(=O)[C@@H]2CN[C@H](C3(C)CC3)CN2)CC1`, the concentration for half-maximal inhibition (IC50) in experiment [1] was 24 nM. The EC50 in experiment [2] was 93 nM; in experiment [4] it was 920 nM. Also, the Accumulation in [3] amounted to 5%; in experiment [5], 69%; in experiment [6], 56%. Besides, the Selectivity in experiment [7] amounted to 49; in [8], 23.

As for `CC(C)(C)NC(=O)C1(C2CCCCC2)CCN(C(=O)[C@@H](Cc2ccc(F)cc2)NC(=O)[C@@H]2CNC3(CC3)CN2)CC1`, the IC50 in [1] amounted to 17 nM. The EC50 came out at 41 nM in [2] and 1900 nM in experiment [4]. The Accumulation stood at 6% in experiment [3], 53% in experiment [5] and 36% in experiment [6]. Moreover, the Selectivity in [7] turned out to be 42; in [8], 61.

Source of the values: ChEMBL document CHEMBL1143519, “2-Piperazinecarboxamides as potent and selective melanocortin subtype-4 receptor agonists” (Bioorg Med Chem Lett, 2005).
